Screening results (PubChem BioAssay)
Sampled rows, rich in hits. Any-hit rate of the full collection: about 4%.
hiPSC survival: increases survival of single human iPS cells; hiPSC single-cell survival, ATPlite luminescence; 100% = ROCK inhibitor wells, 0% = DMSO; survival enhancement, % at 20 µM; 360,000 compounds, 0.044% hits; in the data active means survival enhancement above about 18%;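 further: cells exposed to compounds for 16 hours before the ATP read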
FAS-TE inh: blocks the thioesterase domain of human fatty acid synthase; P49327; recombinant FAS-TE, OMFH fluorogenic substrate, fluorescence endpoint; inhibition, % at 15 µM; 360,000 compounds, 0.67% hits; AID 602261;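 active means compounds whose normalised, plate-corrected inhibition of enzyme fluorescence in the single-dose primary screen is 50% or more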
Arrestin-AP2 inh: blocks beta-arrestin peptide binding to AP2 adaptin | FITC-arrestin peptide / GST-AP2 beads, flow cytometry; AP2 beta2 appendage carries R879A mutation | AID 504490 | 340,000 compounds, 0.31% hits | inhibition, % at 10 µM;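 active means inhibition above a set limit, near 3 SD of compounds lacking own fluorescence, cut at about 54% in these data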
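Assay system: GST-AP2 R879A bound to glutathione beads, E. coli-expressed; Medium: PBS with 0.05% Tween 20 and 0.1% BSA; Also added: fluorescein-tagged arrestin peptide at 50 nM final; Timing: 12 min plus 1 h, RT; Measured by: flow cytometry, FL1 (488/535 nm); Evaluation: percent drop in bead-associated FITC signal.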
Cardio protect: protects H9c2 cardiomyocytes from peroxide injury; H2O2 injury protection, ATPLite, 2 h; protection from H2O2 cell death, % at 20 µM; 360,000 compounds, 0.63% hits; AID 588492;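 active means compounds giving at least 50% protection of heart cells from peroxide-induced death in the single-dose screen, raw or plate-pattern-corrected value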
GRIN3A LBD mod: modulators (binders) of human NR3A ligand-binding domain; NR3A LBD differential scanning fluorimetry, Tm shift; 0% = protein alone, 100% = glycine-bound protein; Tm shift relative to glycine control, % at 25 µM; 340,000 compounds, 2.5% hits;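 active means melting temperature shift of at least 10% of the positive control shift, at one fixed dose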
SENP1 FRET inh: SENP1 (human) catalytic domain inhibition. Q9P0U3. recombinant SENP1 catalytic domain, CyPet-SUMO1-YPet FRET cleavage. inhibition, % at 10 µM. 360,000 compounds, 0.21% hits;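 active means inhibition at least 30% at 10 µM, raw YFP signal under a set limit, fluorescence ratio 0.5 to 1.5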
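material = recombinant human SENP1 catalytic domain, His6-tagged | quantity = 20 pM enzyme | reagent = 25 nM SUMO1 FRET substrate | compound dosing = 10 µM single point, 0.5% DMSO | timing = 50 min enzyme reaction, room temperature, light-protected | detection = FRET, CFP and YFP emission | control set = no-enzyme low, enzyme-DMSO high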
A number is an active result.

For Cc1cc(=O)[nH]c(SCC(=O)Nc2nc(-c3ccccc3)cs2)n1 the results were hiPSC survival inactive, FAS-TE inh inactive, Arrestin-AP2 inh inactive, Cardio protect inactive, GRIN3A LBD mod inactive and SENP1 FRET inh inactive.
`Cc1ccc(CNC(=O)CC[C@H]2O[C@@H](n3cc(C)c(=O)[nH]c3=O)C[C@@H]2O)o1` gave hiPSC survival inactive, FAS-TE inh inactive, Cardio protect inactive and SENP1 FRET inh inactive.
For O=C(C[C@@H]1C[C@H]2c3cc(NC(=O)c4cccnc4)ccc3O[C@H]2[C@H](CO)O1)NCc1ccc(Oc2ccccc2)cc1 the results were hiPSC survival inactive, FAS-TE inh inactive, Cardio protect inactive and SENP1 FRET inh inactive.
CC(C)C#Cc1cnc2c(c1)C(=O)N([C@@H](C)CO)C[C@@H](C)[C@H](CN(C)Cc1cccc(F)c1)O2 was read as hiPSC survival inactive, FAS-TE inh inactive, Cardio protect inactive and SENP1 FRET inh inactive.
`COc1ccc(NC(=O)CSc2ncnc3c2sc2ccccc23)c(OC)c1` gave hiPSC survival inactive, FAS-TE inh inactive, Arrestin-AP2 inh inactive, Cardio protect inactive, GRIN3A LBD mod 16 and SENP1 FRET inh inactive.
For Cc1nc(C)c(CCNC(=O)c2ccc(C(F)(F)F)cc2)s1 the results were hiPSC survival inactive, FAS-TE inh inactive, Arrestin-AP2 inh inactive, Cardio protect inactive, GRIN3A LBD mod 16 and SENP1 FRET inh inactive.
Screening O=C(Nc1nc(-c2cc(F)ccc2F)cs1)C1=NN(c2ccccc2)C(=O)CC1 returned hiPSC survival inactive, FAS-TE inh inactive, Arrestin-AP2 inh inactive, Cardio protect 51, GRIN3A LBD mod inactive and SENP1 FRET inh inactive.
Screening O=S1(=O)N[C@@H](Cc2ccccc2)COc2cccc(N3CCC[C@H]3CO)c21 returned hiPSC survival inactive, FAS-TE inh inactive and SENP1 FRET inh inactive.
Screening COc1cc(/C=C(\C#N)c2nc3ccccc3[nH]2)cc(Br)c1OCc1ccccc1 returned hiPSC survival inactive, FAS-TE inh inactive, Arrestin-AP2 inh inactive, Cardio protect inactive, GRIN3A LBD mod 17 and SENP1 FRET inh inactive.
For Cc1ccc(-c2c(C(=O)N/N=C/c3ccc(OC(C)C)cc3)nnn2-c2nonc2N)cc1 the results were hiPSC survival inactive, FAS-TE inh inactive, Arrestin-AP2 inh inactive, Cardio protect inactive, GRIN3A LBD mod inactive and SENP1 FRET inh inactive.
`Oc1cccc(-c2nc3c4c(ncn3n2)-c2ccccc2CC42CCCC2)c1` gave hiPSC survival inactive, FAS-TE inh inactive, Arrestin-AP2 inh inactive, Cardio protect inactive, GRIN3A LBD mod 37 and SENP1 FRET inh inactive.
`O=C(Nc1ccc2c(c1)OCCO2)c1cccs1` gave hiPSC survival inactive, FAS-TE inh inactive, Arrestin-AP2 inh inactive, Cardio protect inactive, GRIN3A LBD mod 20 and SENP1 FRET inh inactive.
CC(C)(CCC(=S)N1CCOCC1)c1ccccc1 was read as hiPSC survival inactive, FAS-TE inh inactive, Arrestin-AP2 inh inactive, Cardio protect inactive, GRIN3A LBD mod 11 and SENP1 FRET inh inactive.
CC[C@@]12C(=O)N(c3cccc(F)c3)C(=O)N1[C@H](c1cccc(C)c1)[C@@H]1C(=O)N(Cc3ccccc3)C(=O)[C@@H]12 was read as hiPSC survival inactive, FAS-TE inh inactive, Arrestin-AP2 inh inactive, Cardio protect inactive, GRIN3A LBD mod inactive and SENP1 FRET inh inactive.
`O=C(OCc1ccccc1C(F)(F)F)c1cc([N+](=O)[O-])ccc1N1CCOCC1` gave hiPSC survival inactive, FAS-TE inh inactive, Arrestin-AP2 inh inactive, Cardio protect inactive, GRIN3A LBD mod inactive and SENP1 FRET inh inactive.
`O=C(CSc1nc2ccccc2c(=O)[nH]1)Nc1ccc(N2CCOCC2)cc1` gave hiPSC survival inactive, FAS-TE inh inactive, Arrestin-AP2 inh inactive, Cardio protect inactive, GRIN3A LBD mod 17 and SENP1 FRET inh inactive.
Screening COc1cc(/C=C(\C#N)c2nc3ccc(C)cc3[nH]2)c([N+](=O)[O-])cc1OC returned hiPSC survival inactive, FAS-TE inh inactive, Arrestin-AP2 inh inactive, Cardio protect 85, GRIN3A LBD mod inactive and SENP1 FRET inh inactive.
For Cc1c(NC(=O)Cn2[nH]c(=O)c3ccccc3c2=O)c(=O)n(-c2ccccc2)n1C the results were hiPSC survival inactive, FAS-TE inh inactive, Arrestin-AP2 inh inactive, Cardio protect 64, GRIN3A LBD mod inactive and SENP1 FRET inh inactive.
`O=[N+]([O-])c1ccc(N2CCN(Cc3ccccc3)CC2)c2c1no[n+]2[O-]` gave hiPSC survival inactive, FAS-TE inh inactive, Cardio protect inactive and SENP1 FRET inh 36.
For COc1ccc(C(=O)NNC(=O)C(=O)Nc2ccc(C)cc2)cc1 the results were hiPSC survival inactive, FAS-TE inh inactive, Arrestin-AP2 inh inactive, Cardio protect inactive, GRIN3A LBD mod inactive and SENP1 FRET inh inactive.
For Cc1ccc(/C=N/n2c(-c3ccc(Cl)cc3)n[nH]c2=S)s1 the results were hiPSC survival inactive, FAS-TE inh inactive, Arrestin-AP2 inh inactive, Cardio protect inactive, GRIN3A LBD mod 21 and SENP1 FRET inh inactive.
Screening COc1ccc(-n2c(SCC(=O)Nc3ccc(C)cc3)nc(O)c(Cc3ccccc3)c2=O)cc1 returned hiPSC survival inactive, FAS-TE inh inactive, Arrestin-AP2 inh inactive, Cardio protect inactive, GRIN3A LBD mod inactive and SENP1 FRET inh inactive.
`Cc1cc(O)c(C=Nc2ccc(N3CCOCC3)cc2)c(C)c1Cl` gave hiPSC survival inactive, FAS-TE inh inactive, Arrestin-AP2 inh inactive, Cardio protect 83.1, GRIN3A LBD mod inactive and SENP1 FRET inh inactive.
Screening O=C1N/C(=N/NC(=O)c2cccc3ccccc23)S/C1=C\c1ccccc1OCc1ccccc1 returned hiPSC survival inactive, FAS-TE inh inactive, Arrestin-AP2 inh inactive, Cardio protect inactive, GRIN3A LBD mod inactive and SENP1 FRET inh inactive.
CC(C)(C)N1C(=O)c2ccccc2NC(=O)C1C(=O)NCCc1ccccc1F (stereo not drawn) was read as SENP1 FRET inh inactive.
Screening CC(C)C[C@@H]1COc2cccc(N3CCC[C@@H]3CO)c2S(=O)(=O)N1 returned hiPSC survival inactive, FAS-TE inh inactive and SENP1 FRET inh inactive.
`COc1ccc(NC(=O)C2(C)Cc3c(-c4cccc(C(F)(F)F)c4)ccnc3O2)cc1OC` (stereo not drawn) gave hiPSC survival inactive, FAS-TE inh inactive, Cardio protect inactive and SENP1 FRET inh inactive.
For CSc1ccc(NC(=O)Nc2ccc(C(=O)NCC(=O)O)cc2)cc1 the results were hiPSC survival inactive, FAS-TE inh inactive, Arrestin-AP2 inh inactive, Cardio protect inactive, GRIN3A LBD mod 15 and SENP1 FRET inh inactive.
COc1cc(/C=C(\C#N)c2nc3ccccc3[nH]2)cc(Br)c1OCc1ccc(F)cc1 was read as hiPSC survival inactive, FAS-TE inh inactive, Arrestin-AP2 inh inactive, Cardio protect inactive, GRIN3A LBD mod inactive and SENP1 FRET inh inactive.
For CCN1C(=O)[C@H]2[C@@H](c3ccc(-c4cccc(Cl)c4)cc3)N[C@@](Cc3ccccc3)(C(=O)OC)[C@H]2C1=O the results were hiPSC survival inactive, FAS-TE inh inactive, Arrestin-AP2 inh inactive, Cardio protect inactive, GRIN3A LBD mod inactive and SENP1 FRET inh inactive.
